Measured values published in ChEMBL document CHEMBL4346709, “Design and Optimization Leading to an Orally Active TTK Protein Kinase Inhibitor with Robust Single Agent Efficacy” (J Med Chem, 2019).
pIC50: −log10 of the molar value.

Columns and labels:
CAL-51 [1] = assay: Antiproliferative activity against human CAL51 cells assessed as reduction in cell viability after 3 days by CellTiter-Glo reagent-based luminescent assay; format: functional; settings: CAL-51, 72 h
[2] = AUC in rat at 10 mg/kg, po; format: ADME, organism-based; settings: in vivo
Summary of the method: (§1)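 Rat oral PK at 10 mg/kg. Compound is given as a solution in CMCT (0.5% CMC/0.25% tween-80) or formulated in 5% TPGS, 10% captisol, 50 mM citrate buffer. Cmax and AUC are recorded.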

[3] = Cmax in CB17 SCID mouse at 30 mg/kg, po; format: ADME, organism-based; set-up: dose 30 mg/kg, route oral; settings: in vivo
Summary of the method: (§2)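 Oral PK in SCID mice at 30 mg/kg. Compound is formulated either in CMCT (0.5% CMC/0.25% tween-80) or in 5% TPGS, 10% captisol, 50 mM citrate buffer, depending on compound. Cmax and AUC are measured.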

[4] = AUC in CB17 SCID mouse at 30 mg/kg, po; format: ADME, organism-based; settings: in vivo; summary of the method: as §2
[5] = Metabolic stability in human liver S9 fraction assessed as parent compound remaining after 60 mins; format: ADME, subcellular; settings: read-out: Stability
[6] = target: T1, Dual specificity protein kinase TTK (Homo sapiens, UniProt P33981); assay: Inhibition of Kinase Tracer 236 binding to recombinant human full-length GST-tagged TTk expressed in baculovirus expression system measured after 1 hr by LanthaScreen Eu--kinase binding assay
T1 sequence (P33981 whole entry): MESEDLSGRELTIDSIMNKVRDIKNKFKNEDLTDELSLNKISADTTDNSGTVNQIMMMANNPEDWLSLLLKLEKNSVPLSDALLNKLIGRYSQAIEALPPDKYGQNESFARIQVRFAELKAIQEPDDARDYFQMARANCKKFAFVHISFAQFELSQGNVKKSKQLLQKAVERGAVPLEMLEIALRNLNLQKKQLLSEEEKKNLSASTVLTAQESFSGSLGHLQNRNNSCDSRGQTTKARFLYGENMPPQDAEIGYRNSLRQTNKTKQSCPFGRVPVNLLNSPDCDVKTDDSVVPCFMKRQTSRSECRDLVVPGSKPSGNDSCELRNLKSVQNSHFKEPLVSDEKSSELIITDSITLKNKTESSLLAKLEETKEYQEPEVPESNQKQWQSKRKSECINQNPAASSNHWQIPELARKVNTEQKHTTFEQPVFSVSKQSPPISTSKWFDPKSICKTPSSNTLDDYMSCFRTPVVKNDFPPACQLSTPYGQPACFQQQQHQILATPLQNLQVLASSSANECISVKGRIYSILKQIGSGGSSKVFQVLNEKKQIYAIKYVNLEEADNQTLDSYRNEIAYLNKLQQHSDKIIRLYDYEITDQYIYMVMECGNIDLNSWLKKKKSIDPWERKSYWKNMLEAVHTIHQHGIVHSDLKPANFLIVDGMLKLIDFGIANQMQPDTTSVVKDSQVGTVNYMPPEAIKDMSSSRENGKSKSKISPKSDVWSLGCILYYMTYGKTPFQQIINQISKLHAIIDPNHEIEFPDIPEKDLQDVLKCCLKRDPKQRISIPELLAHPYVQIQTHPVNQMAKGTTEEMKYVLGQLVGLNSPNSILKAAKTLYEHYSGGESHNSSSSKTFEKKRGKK

[7] = target: T1, Dual specificity protein kinase TTK; assay: Inhibition of TTK autophosphorylation in human CAL51 cells by radioimmuno-precipitation assay; format: cell-based
[8] = Cmax in rat at 10 mg/kg, po; format: ADME, organism-based; set-up: dose 10 mg/kg, route oral; settings: in vivo; summary of the method: as §1
[9] = Oral bioavailability in rat at 5 mg/kg; settings: in vivo
[10] = Toxicity in CB17 SCID mouse xenografted with human CAL51 cells assessed as body weight loss at 5 mg/kg, iv q4d and measured up to 31 days relative to control; format: organism-based; settings: in vivo, 744 h
CAL-51 [11] = assay: Antitumor activity against human CAL51 cells xenografted in CB17 SCID mouse assessed as tumor growth inhibition at 5 mg/kg, iv q4d and measured twice per week up to 31 days by caliper method relative to control; format: functional; settings: CAL-51, iv, 744 h, read-out: TGI

In the case of `COc1cc(C(=O)N2CCOCC2)ccc1Nc1nc(O[C@H]2CCOC(C)(C)C2)c2cc[nH]c2n1`, the pIC50 (CAL-51 [1]) was 6.39.

Molecule `CN(C)C(=O)c1ccc(Nc2nc(O[C@H]3CC[C@@](C)(O)CC3)c3cc[nH]c3n2)c(OCC(F)(F)F)c1` has a pIC50 (CAL-51 [1]) of 7.82 and an AUC [2] of 16.1 µM·h.

For `COc1cc(N2CCN(C3COC3)CC2)ccc1Nc1nc(O[C@H]2CCOC(C)(C)C2)c2cc[nH]c2n1`, the pIC50 (CAL-51 [1]) was 7.08, the Cmax [3] was 11.8 µM and the AUC [4] was 35.3 µM·h. For the same molecule, the AUC [2] was 24 µM·h, the remaining at 1 h [5] was 85% and the pIC50 [6] was 8.60. The pIC50 [7] was 7.36 and the Cmax [8] was 4.43 µM.

`COc1cc(C(=O)N(C)C)ccc1Nc1nc(OC2COC2)c2cc[nH]c2n1` showed a pIC50 (CAL-51 [1]) of 5.71 and a pIC50 [6] of 8.14.

For `COc1cc(N2CCOCC2)ccc1Nc1nc(O[C@H]2CCOC(C)(C)C2)c2cc[nH]c2n1`, the pIC50 (CAL-51 [1]) was 7.28 and the AUC [2] was 14.7 µM·h.

Work on `CCOc1cc(C(=O)N(C)C)ccc1Nc1nc(O[C@H]2CC[C@@](C)(O)CC2)c2cc[nH]c2n1` yielded a pIC50 (CAL-51 [1]) of 7.59.

Work on `COc1cc(N2CCN(C(=O)CO)CC2)ccc1Nc1nc(O[C@H]2CCOC(C)(C)C2)c2cc[nH]c2n1` yielded a pIC50 (CAL-51 [1]) of 7.43, a Cmax [3] of 9.86 µM and an AUC [4] of 17.6 µM·h. For the same molecule, the AUC [2] was 9.5 to 9.52 µM·h, the remaining at 1 h [5] was 79% and the pIC50 [6] was 8.89. It also gave a pIC50 [7] of 7.80 and a Cmax [8] of 2.53 µM.

`COc1cc(C(=O)N(C)C)ccc1Nc1nc(OC2CCOCC2)c2cc[nH]c2n1` showed a pIC50 (CAL-51 [1]) of 6.70 and a pIC50 [6] of 9.00.

Work on `COc1cc(C(=O)N(C)C)ccc1Nc1nc(O[C@H]2CC[C@@](C)(O)CC2)c2cc[nH]c2n1` yielded a pIC50 (CAL-51 [1]) of 7.36, an AUC [2] of 21.8 µM·h and a pIC50 [6] of 9.15.

Molecule `COc1cc(C(=O)N(C)C)ccc1Nc1nc(OC2CCCCC2)c2cc[nH]c2n1` has a pIC50 (CAL-51 [1]) of 6.72 and a pIC50 [6] of 8.89.

With `COc1cc(C(=O)N(C)C)ccc1Nc1nc(OC(C)C)c2cc[nH]c2n1` the pIC50 (CAL-51 [1]) was 5.90 and the pIC50 [6] was 8.49.

Work on `CNC(=O)c1ccc(Nc2nc(OC3CCCC3)c3c(-c4ccc5nc(C)oc5c4)c[nH]c3n2)c(OC)c1` yielded a bioavailability [9] of 0.9%.

With `COc1cc(N2CCC(C)(O)CC2)ccc1Nc1nc(O[C@H]2CCOC(C)(C)C2)c2cc[nH]c2n1` the pIC50 (CAL-51 [1]) was 7.15 and the AUC [2] was 11 µM·h.

In the case of `COc1cc(C(=O)N(C)C)ccc1Nc1nc(O[C@H]2CC[C@](C)(O)CC2)c2cc[nH]c2n1`, the pIC50 (CAL-51 [1]) was 7.16 and the pIC50 [6] was 9.22.

For `CC(=O)O[C@@]12CO[C@@H]1C[C@H](O)[C@@]1(C)C(=O)[C@H](O)C3=C(C)[C@@H](OC(=O)[C@H](O)[C@@H](NC(=O)OC(C)(C)C)c4ccccc4)C[C@@](O)([C@@H](OC(=O)c4ccccc4)[C@H]21)C3(C)C` [DOCETAXEL ANHYDROUS], the Activity [10] was 20% and the inhibition in vivo at 5 mg/kg (CAL-51 [11]) was 61%.

Work on `COc1cc(C(=O)N(C)C)ccc1Nc1nc(O[C@H]2CCOC(C)(C)C2)c2cc[nH]c2n1` yielded a pIC50 (CAL-51 [1]) of 6.88, an AUC [2] of 30 µM·h and a pIC50 [6] of 9.00.

Molecule `COc1cc(C(=O)N(C)C)ccc1Nc1nc(OC2CCCC2)c2cc[nH]c2n1` has a pIC50 (CAL-51 [1]) of 6.30 and a pIC50 [6] of 8.89.

For `C[C@@H](Oc1cc(C(=O)N(C)C)ccc1Nc1nc(O[C@H]2CC[C@@](C)(O)CC2)c2cc[nH]c2n1)C(F)(F)F`, the pIC50 (CAL-51 [1]) was 7.62 and the AUC [2] was 30 µM·h.
